Source: ChEMBL document CHEMBL4699605, “Synthesis and biological evaluation of novel flexible nucleoside analogues that inhibit flavivirus replication in vitro” (Bioorg Med Chem, 2020)

What was measured:
[1] = tested on: dengue virus type 2; experiment: Antiviral activity against DENV-2 infected in African green monkey Vero cells assessed as virus titer reduction incubated for 48 hrs by plaque assay; type: functional, organism-based
[2] = Inhibition of Dengue virus 2'-O methyltransferase incubated for 15 mins followed by [methyl-3-H]-AdoMet addition and measured after 30 mins by microbeta counter method
In short: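 DENV-3 2′-O-MTase (0.5 µM) in 40 mM Tris-HCl pH 7.5 and 5 mM DTT with 1 µM capped RNA GpppAC5 and 10 µM AdoMet containing [3H]AdoMet, 30 °C for 30 min. Stopped by 20-fold dilution in ice-cold 100 µM AdoHcy. RNA captured on DEAE filter, washed, and transferred radioactivity counted. Inhibitor serially diluted, points in triplicate; IC50 from logistic dose-response fit with slope factor.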

[3] = Inhibition of Dengue virus N-7 methyltransferase incubated for 15 mins followed by [methyl-3-H]-AdoMet addition and measured after 15 mins by microbeta counter method

Compound	EC50 [1]	IC50 [2]	IC50 [3]
C#C[C@@]1(O)[C@H](O)[C@@H](CO)O[C@H]1n1ccc2c(N)ncnc21	640 nM		
Nc1ncnc2c1ncn2[C@@H]1O[C@H](C[C@@H](N)CC[C@H](N)C(=O)O)[C@@H](O)[C@H]1O [SINEFUNGIN]		41 nM	30 nM
